Reference: article PMC3880631 (Journal of medicinal chemistry, 2013)

What was measured:
[1] = test system: selectively-mutated p51 thumb α-helix I variants (Lys275 – Arg286) of HIV-1 RT; type: biochemical; settings: Supplementary Table S1
How it was run: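 Reconstituted p66/p51 RT with p51 thumb mutations (150 - 800 ng), pre-mixed with test compound in DMSO; 18-nt 3′-fluorescein RNA/5′-dabsyl DNA hybrid (250 nM final) added to start. […] Triplicates.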

HIV-1RF isolate = assay: in vitro; type: cell-based
[2] = biological target: HIV-1 RT DNA-dependent DNA polymerase activity (Human immunodeficiency virus type 1 group M subtype B, UniProt P03366); assay: DNA-dependent DNA polymerase assay; type: biochemical; settings: read-out: inhibition of DNA-dependent DNA polymerase activity

Compound	inhibition at 50 µM [2] [%]	other results
Cc1sc2nc(-c3ccc(O)c(O)c3)[nH]c(=O)c2c1C [Compound 9]		sensitivity of the entire panel of p51 thumb α-helix I variants [1]: uniformly sensitive
CCCc1c(C)sc2nc(-c3ccc(O)c(O)c3)[nH]c(=O)c12 [Compound 24]		selectivity ratio (HIV-1RF isolate; human, sr, selectivity ratio, i.e., CC50/EC50, CC50/EC50): ~6
CCCCc1c(C)sc2nc(-c3ccc(O)c(O)c3)[nH]c(=O)c12 [Compound 25]	> 60	
O=c1[nH]c(-c2ccc(O)c(O)c2)nc2sc3c(c12)CCCC3 [Compound 28]	> 60	protection from HIV infection (HIV-1RF isolate; HIV-1RF in CEM-SS cells): failed to elicit protection from HIV infection
O=c1[nH]c(-c2ccc(O)c(O)c2)nc2sc3c(c12)CCCCCC3 [Compound 30]	> 60	
